The source made the active and inactive calls. The calls are words filed in the database; no cut-off is given here.
How the values were obtained:
[1] = system: GT1-7; assay: Antiprion activity in human transmissible spongiform encephalopathies agent Fukuoka-1 prion infected mouse GT1-7 cells assessed as inhibition of proteinase K-resistant PrPres accumulation at […] after 3 days by Western blotting analysis; type: cell-based
Outline: (§1)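 GT1-7 mouse neuronal cells persistently infected with Fukuoka-1 agent, grown in DMEM with 10% FBS and penicillin G at 37 °C, 5% CO2. Seeded 3 × 10⁵ cells/well; 15 h later given compound diluted from 10 mM DMSO stock (control 0.1% DMSO). Lysate adjusted to 1 mg/mL protein, proteinase K 30 min 37 °C, pelleted, SDS-PAGE, anti-PrP M-20 Western blot. IC50 = 50% PrPres inhibition.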

[2] = system: GT1-7; assay: Antiprion activity in human transmissible spongiform encephalopathies agent Fukuoka-1 prion infected in mouse GT1-7 cells assessed as inhibition of proteinase K-resistant PrPres accumulation at 5 uM after 3 days by Western blot analysis relative to control; type: cell-based; outline: as §1
[3] = Antiprion activity in human transmissible spongiform encephalopathies agent Fukuoka-1 prion infected mouse GT1-7 cells assessed as inhibition of proteinase K-resistant PrPres accumulation after 3 days by Western blot analysis; type: cell-based; settings: GT1-7, 72 h; outline: as §1
[4] = Cytotoxicity against human transmissible spongiform encephalopathies agent Fukuoka-1 prion infected mouse GT1-7 cells at 10 uM after 3 days; type: cell-based; settings: gt1-7, 72 h
[5] = organism: Mus musculus; assay: Antiprion activity in scrapie infected mouse ScN2a-3-Ch cells assessed as inhibition of proteinase K-resistant PrPres accumulation at 5 uM after 3 days by Western blot analysis relative to control
Outline: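 Scrapie-infected ScN2a-3-Ch cells seeded at about 1 × 10⁵ cells/well and handled as in the GT1-7 assay. Compound diluted from 10 mM DMSO stock, with 0.1% DMSO control. Lysate protein adjusted to 1 mg/mL, then proteinase K digestion 30 min at 37 °C. Pellet analysed by Western blot for PrPres, expressed relative to control.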

[6] = system: GT1-7; assay: Antiprion activity in human transmissible spongiform encephalopathies agent Fukuoka-1 prion infected mouse GT1-7 cells assessed as inhibition of PrPC expression at 5 uM after 3 days absence of proteinase K digestion; type: cell-based
Outline: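 GT1-7 cells persistently infected with Fukuoka-1 agent, seeded 3 × 10⁵ cells/well. Compound from 10 mM DMSO stock added 15 h after seeding (vehicle 0.1% DMSO). Lysates adjusted to 1 mg/mL total protein (BCA). Run without proteinase K digestion, so PrPC is read by Western blot with M-20 anti-PrP antibody.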

[7] = system: GT1-7; assay: Ratio of compound IC50 over GJP14 IC50 for human transmissible spongiform encephalopathies agent Fukuoka-1 prion infected in mouse GT1-7 cells; type: cell-based

SMILES | inhibition [1] | further results
OC(CN1CCOCC1)Cn1c2c(c3ccccc31)CCCC2 (centres undefined) | Active | –
OC(CNc1ccccc1)Cn1c2c(c3ccccc31)CCCC2 (centres undefined) | inactive | –
OC(CNCc1cccc2ccccc12)Cn1c2c(c3ccccc31)CCCC2 (centres undefined) | Active | –
OC(CNCc1ccc(F)cc1)Cn1c2c(c3ccccc31)CCCC2 (centres undefined) | Active | –
OC(CNCc1ccccc1F)Cn1c2c(c3ccccc31)CCCC2 (centres undefined) | Active | –
OC(CNCc1ccccc1C(F)(F)F)Cn1c2c(c3ccccc31)CCCC2 (centres undefined) | Active | –
COc1ccccc1CNCC(O)Cn1c2c(c3ccccc31)CCCC2 (centres undefined) | Active | –
c1ccc2c3c([nH]c2c1)CCCC3 | inactive | –
OC(CN1CCCCC1)Cn1ccc2c1CCCC2 (centres undefined) | inactive | –
OC(CNCc1ccc(F)cc1F)Cn1c2c(c3ccccc31)CCCC2 (centres undefined) | Active | –
OC(CNCc1ccccc1Cl)Cn1c2c(c3ccccc31)CCCC2 (centres undefined) | Active | –
OC(CN1CCCCC1)Cn1c2c(c3ccccc31)CCCC2 (centres undefined) | Active | –
Cc1ccccc1CNCC(O)Cn1c2c(c3ccccc31)CCCC2 (centres undefined) | Active | –
OC(CN1CCCCC1)Cn1ccc2ccccc21 (centres undefined) | inactive | –
OC(CNCc1ccccn1)Cn1c2c(c3ccccc31)CCCC2 (centres undefined) | Active | –
O=C(CN1CCCC1)Nc1ccc(Cc2ccc(NC(=O)CN3CCCC3)cc2)cc1 | – | inhibition [2]: 34%; IC50 [3]: 1.4 µM
OC(CNCc1ccc(Br)cc1)Cn1c2c(c3ccccc31)CCCC2 (centres undefined) | – | inhibition [2]: 25%; Activity [4]: Toxic
OC(CNCc1cccc(C(F)(F)F)c1)Cn1c2c(c3ccccc31)CCCC2 (centres undefined) | – | inhibition [2]: 40%; Activity [4]: Toxic
CC(C)(NCC(O)Cn1c2c(c3ccccc31)CCCC2)c1ccccc1 (centres undefined) | – | inhibition [2]: 34%; Activity [4]: Toxic
OC(CNCc1cc(F)ccc1F)Cn1c2c(c3ccccc31)CCCC2 (centres undefined) | Active | –
O[C@H](CNCc1ccccc1F)Cn1c2c(c3ccccc31)CCCC2 | – | IC50 [3]: 2.23 µM

SMILES | inhibition [1] | further results
OC(CNC1CCCC1)Cn1c2c(c3ccccc31)CCCC2 (centres undefined) | Active | –
Cc1cccc(CNCC(O)Cn2c3c(c4ccccc42)CCCC3)c1 (centres undefined) | Active | –
OC(CNCc1ccc(C(F)(F)F)cc1)Cn1c2c(c3ccccc31)CCCC2 (centres undefined) | Active | –
COc1cccc(CNCC(O)Cn2c3c(c4ccccc42)CCCC3)c1 (centres undefined) | – | inhibition [2]: 21%; Activity [4]: Toxic
OC(CNCc1cccnc1)Cn1c2c(c3ccccc31)CCCC2 (centres undefined) | Active | –
Cc1ccc2c(c1)c1c(n2CC(O)CN2CCCCC2)C(=O)CCC1 (centres undefined) | – | IC50 [3]: 8.54 µM
OC(CNCc1cccc(Cl)c1)Cn1c2c(c3ccccc31)CCCC2 (centres undefined) | Active | –
O[C@@H](CNCc1ccccc1F)Cn1c2c(c3ccccc31)CCCC2 | – | inhibition [5]: Active; inhibition [6]: inactive; Ratio IC50 [7]: 8; IC50 [3]: 1.11 µM
OC(CNCc1c(F)cccc1F)Cn1c2c(c3ccccc31)CCCC2 (centres undefined) | Active | –
OC(CNCc1cccc(Br)c1)Cn1c2c(c3ccccc31)CCCC2 (centres undefined) | Active | –
CCCCNCC(O)Cn1c2c(c3ccccc31)CCCC2 (centres undefined) | Active | –
OC(CNCc1ccccc1Br)Cn1c2c(c3ccccc31)CCCC2 (centres undefined) | Active | –
OC(CNCc1ccccc1)Cn1c2c(c3ccccc31)CCCC2 (centres undefined) | Active | inhibition [2]: 28%
OC(CN1CCCCC1)Cn1cccc1 (centres undefined) | inactive | –
OC(CN1CCCCC1)Cn1c2ccccc2c2ccccc21 (centres undefined) | Active | –
Cc1ccc(CNCC(O)Cn2c3c(c4ccccc42)CCCC3)cc1 (centres undefined) | – | inhibition [2]: 32%; Activity [4]: Toxic
OC(CNCc1ccncc1)Cn1c2c(c3ccccc31)CCCC2 (centres undefined) | Active | –
COc1ccc(CNCC(O)Cn2c3c(c4ccccc42)CCCC3)cc1 (centres undefined) | – | inhibition [2]: 23%; Activity [4]: Toxic
OC(CNCc1c(Cl)cccc1Cl)Cn1c2c(c3ccccc31)CCCC2 (centres undefined) | Active | –
OC(CNCc1ccc(Cl)cc1)Cn1c2c(c3ccccc31)CCCC2 (centres undefined) | – | inhibition [2]: 18%; Activity [4]: Toxic
OC(CNCc1cccc(F)c1)Cn1c2c(c3ccccc31)CCCC2 (centres undefined) | Active | –

— ChEMBL document CHEMBL1909516, “Synthesis of 9-substituted 2,3,4,9-tetrahydro-1H-carbazole derivatives and evaluation of their anti-prion activity in TSE-infected cells” (Eur J Med Chem, 2011)
